TAAR1 ag = human TAAR1 agonists, primary screen, Fluo-8 calcium fluorescence, CHO RD-HGA16 cells; AID 624467, 2012; vehicle wells 0%, saturating PEA agonist 100%; 360,000 compounds, 0.99% hits; Trace amine-associated receptor 1 (Homo sapiens), Q96RJ0; activation, % at 3 µM;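 active = activation above the mean activation of all test compounds in the run plus 3 SD, cut at about 38% in these data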
Target sequence (Q96RJ0 whole entry, looked up): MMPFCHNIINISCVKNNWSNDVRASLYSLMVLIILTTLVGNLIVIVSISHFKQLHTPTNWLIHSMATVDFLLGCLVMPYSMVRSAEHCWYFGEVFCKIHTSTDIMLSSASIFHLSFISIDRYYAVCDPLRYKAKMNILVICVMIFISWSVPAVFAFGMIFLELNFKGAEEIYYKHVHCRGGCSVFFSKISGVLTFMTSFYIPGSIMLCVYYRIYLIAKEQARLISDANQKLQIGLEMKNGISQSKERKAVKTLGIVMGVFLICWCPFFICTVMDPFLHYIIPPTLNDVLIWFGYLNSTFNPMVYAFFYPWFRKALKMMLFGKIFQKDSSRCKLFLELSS
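System: CHO-derived RD-HGA16 cells with stable Gα16 and human TAAR1 / Times: 17-24 h plating, Fluo-8 75 min 37 °C, 30 min RT / Technique: calcium-sensitive Fluo-8 signal, excitation 470-495, emission 515-575 nm / Measure: % activation relative to PEA EC100 response / Benchmarks: DMSO and PEA EC100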
TAAR1 antagonist = human TAAR1 antagonists, primary screen, Fluo-8 calcium fluorescence, CHO RD-HGA16 cells. Trace amine-associated receptor 1 (Homo sapiens), Q96RJ0. antagonist. 360,000 compounds, 1.5% hits. inhibition, % at 3 µM;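 active = inhibition above a per-plate cutoff, the mean inhibition of test compounds on that plate plus 3 SD, cut at about 49% in these data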;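 note: 0% = DMSO plus EC80 beta-PEA response and 100% = DMSO alone without agonist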
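Test system: RD-HGA16 CHO cells with stable hTAAR1 and Gα16 / Probe or stimulus: EC80 β-phenethylamine stimulus / Times: seeding 17-24 h prior, 75-min 37 °C, 30-min RT dye loading / Detection: Fluo-8 calcium-sensitive fluorescence / Read-out basis: % inhibition scaled between DMSO and EC80 PEA controls / Repeats: singlicate, one well per test compound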
OXTR potentiate = human OXTR potentiators, primary screen, fluorescence, CHO-OTR cells, Fluo-8 calcium | Oxytocin receptor (Homo sapiens), P30559 | Fluo-8 calcium fluorescence, potentiator mode; 0% = oxytocin EC15, 100% = EC100 | activation, % at 3 µM | 320,000 compounds, 0.061% hits;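 active = activation above that plate's cutoff, the mean activation of tested compounds plus 3 SD, cut at about 6.6% in these data, passing the limit was not always enough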;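 note: 100% uses oxytocin at 75 nM as the full agonist control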
Target sequence (P30559 whole entry, looked up): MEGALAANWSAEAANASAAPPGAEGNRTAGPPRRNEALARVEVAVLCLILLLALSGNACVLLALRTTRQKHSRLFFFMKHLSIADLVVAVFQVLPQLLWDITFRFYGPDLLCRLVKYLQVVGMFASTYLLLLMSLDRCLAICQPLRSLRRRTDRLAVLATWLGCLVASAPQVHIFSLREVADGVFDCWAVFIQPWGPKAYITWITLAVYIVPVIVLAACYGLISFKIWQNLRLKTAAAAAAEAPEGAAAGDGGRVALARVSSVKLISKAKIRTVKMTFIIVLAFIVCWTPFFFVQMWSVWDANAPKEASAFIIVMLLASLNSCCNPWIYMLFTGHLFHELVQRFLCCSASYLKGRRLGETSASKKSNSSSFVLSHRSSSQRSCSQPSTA
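Assay system: CHO-OTR cells, human receptor / Also added: oxytocin at about EC15, sub-maximal agonist stimulus / Dosing: single dose, 3.0 µM nominal final compound concentration / Incubation: 6 min pre-incubation, 100 s read / Technique: Fluo-8 calcium dye fluorescence / Read-out: % activation vs EC15 and EC100 oxytocin / Benchmarks: EC15 oxytocin low, 75 nM oxytocin high / Replicates: singlicate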
V1aR counter = agonists of human V1a receptor, primary screen, counter-screen for OXTR agonist project, fluorescence, CHO-V1R cells | Vasopressin V1a receptor (Homo sapiens), P37288 | Fluo-8 calcium fluorescence, agonist mode; 0% DMSO, 100% 3 nM vasopressin | activation, % at 3 µM | 320,000 compounds, 0.25% hits;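 active = activation above the mean activation of all tested compounds plus 3 SD, per screening run, cut at about 20% in these data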;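 note: signal is peak over basal fluorescence ratio across a 100 second FLIPR read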
OXTR ag = human OXTR agonists, primary screen, fluorescence, CHO-OTR cells, Fluo-8 calcium | 320,000 compounds, 0.32% hits | AID 2435, 2010 | activation, % at 3 µM | Fluo-8 calcium fluorescence; normalized: DMSO 0%, oxytocin 100% | Oxytocin receptor (Homo sapiens), P30559;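 active = activation above the mean of all tested compounds plus 3 SD, cutoff set per screening run, cut at about 20% in these data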;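 note: peak over basal fluorescence ratio from a 100 s FLIPR kinetic read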
nonsel antag count = nonselective antagonists in TAAR1 counter-screen cells, counter-screen for hTAAR1 antagonist project, cell-based, fluorescence, calcium. shares compounds with TAAR1 antagonist. 2,400 compounds, 77% hits. AID 651780, 2012. counterscreen cell line, antagonist mode. inhibition, % at 3 µM; in the data active = inhibition above about 22%;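 note: CHO-Ga16 host cells stimulated with ATP at an EC80 level; 0% = agonist EC80 plus vehicle and 100% = vehicle without agonist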
TAAR1 antag conf = human TAAR1 antagonists, retest of hits, confirmation, cell-based, fluorescence. inhibition, % at 3 µM. shares compounds with TAAR1 antagonist. 2,400 compounds, 40% hits. AID 651785, 2012. TAAR1-expressing cells, fluorescence antagonist read-out; in the data active = inhibition above about 49%;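 note: CHO-Ga16 host cells challenged with agonist PEA near its EC80; 0% = agonist at EC80 plus vehicle and 100% = vehicle with no agonist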
Ga16 ag counter = calcium activation in Ga16-expressing cells, counter-screen for TAAR1 antagonist project, cell-based, fluorescence. 2,400 compounds, 18% hits. activation, % at 3 µM. shares compounds with TAAR1 antagonist. agonist counterscreen; in the data active = activation above about 12%;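 note: 0% = vehicle wells and 100% = saturating stimulus response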
TAAR1 ag count = TAAR1 activation by candidate antagonists – cell-based, fluorescence, counter-screen for TAAR1 antagonist project; hTAAR1 cell line, agonist mode; shares compounds with TAAR1 antagonist; AID 651955, 2012; 2,400 compounds, 2% hits; activation, % at 3 µM; in the data active = activation above about 37%;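 note: CHO cells stably expressing TAAR1 with calcium dye readout; 0% = DMSO vehicle and 100% = full agonist response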
* = called active by the depositor; . = no result given. This is a sample that favours compounds with a hit; in the whole collection about 2.3% have one here.

SMILES	TAAR1 ag	TAAR1 antagonist	OXTR potentiate	V1aR counter	OXTR ag	nonsel antag count	TAAR1 antag conf	Ga16 ag counter	TAAR1 ag count
COc1cccc(NC(=O)CN(c2ccccc2OC)S(=O)(=O)c2cccs2)c1	6.8	29.4	-7.8	2.4	-1.3	.	.	.	.
CCOC(=O)C1=C(C)NC(C)=C(C(=O)OCC)C1C(=O)OCC(=O)NC(C)C	15.8	60.0*	-5.4	-0.2	-0.6	22.7*	45.4	7.5	9.5
Cc1ccccc1NC(=O)C1CCCN(S(=O)(=O)c2cccc3cccnc23)C1 (stereo not given)	13.4	54.4*	-2.8	3.3	-1.2	20.4	39.5	7.4	6.6
O=C(C[C@@H]1C/C=C\C[C@H](Cc2ccc(F)cc2)C(=O)OC[C@H]2CCCN2C1=O)N[C@H](CO)Cc1ccccc1	21.3	61.0*	-1.9	0.2	1.8	23.5*	33.4	5.2	1.3
CC1=CC(C)(C)N(C(=O)CCl)c2cc(C)ccc21	0.2	-13.1	-6.8	-1.2	-2.5	.	.	.	.
COc1ccc(CCNC(=O)c2cc(-c3ccccc3)c(N3CCOCC3)s2)cc1OC	1.2	66.5*	-6.2	0.4	-0.6	24.9*	40.7	3.5	0.6
COc1ccc(-c2cc(C(=O)N3CCN(c4ccccc4O)CC3)c3ccccc3n2)cc1OC	10.9	74.0*	-5.7	0.2	-1.5	26.4*	46.5	8.3	6.3
CC1(C)CCC(=O)N2CC[C@H]3C[C@H](OC(=O)Nc4ccc5c(c4)OCO5)C[C@@H]1[C@H]32	5.9	0.4	-5.0	-0.7	-1.2	.	.	.	.
COc1ccccc1CNC(=O)c1cc(-c2ccccc2C)nn1CC1CC(c2cccnc2)=NO1 (stereo not given)	14.0	37.3	-5.4	0.0	-1.1	.	.	.	.
CN(C)S(=O)(=O)c1cccc(NC(=O)COc2ccccc2C(=O)Nc2ccccc2)c1	23.8	72.3*	.	.	.	52.8*	65.1*	14.0*	12.0
O=C(O)COc1ccc(NC(=O)c2ccc3c(c2)C(=O)N(Cc2ccccc2)C3=O)cc1	2.1	-5.0	-3.3	0.0	-0.4	.	.	.	.
COc1cccc(NC(=O)CN(C)C(=O)c2cc(-c3ccc(F)cc3)nc3ccccc23)c1	5.7	74.7*	-12.2	0.6	-0.6	39.7*	59.6*	8.8	4.8
CCOc1ccc(CCNC(=O)CN2C(=O)c3cccnc3Oc3ccc(C)cc32)cc1OCC	1.1	25.1	-8.9	0.1	-0.8	.	.	.	.
Cn1c(NCCN2CCCC2)nc2cc(-c3ccccc3)sc2c1=O	1.2	-8.6	.	.	.	.	.	.	.
COc1ccc(C2=NS(=O)(=O)N(C)C(C(=O)N(C)Cc3ccccc3)=C2)cc1OC	7.0	52.4*	-16.8	6.2	6.8	22.8*	33.7	7.5	6.4
CCC(C)C(NC(=O)C1CCC(=O)N1C(=O)OCc1ccccc1)C(=O)NC(Cc1ccccc1)C(N)=O (stereo not given)	-3.4	-4.2	5.4	-0.3	0.9	.	.	.	.
O=C(O)c1cc(NC(=O)c2ccc(Cl)c([N+](=O)[O-])c2)cc(C(=O)O)c1	-0.4	6.7	-1.8	0.6	-0.1	.	.	.	.
CN(C)c1ccc(NC(=O)c2ccc([N+](=O)[O-])cc2Cl)cc1	0.0	-2.2	-7.5	0.1	-0.5	.	.	.	.
COc1ccc(NC(=O)CN(c2ccc(OC)cc2)S(=O)(=O)c2ccc(OC)c(OC)c2)cc1	18.0	50.8*	-13.8	0.7	1.4	22.9*	33.7	6.0	3.3
Cc1nn(CCc2nn[nH]n2)c2nc(-c3ccc(Br)cc3)cc(C(F)(F)F)c12	1.6	71.4*	-11.0	9.7	8.0	15.9	32.9	1.6	-3.9
CCOc1ccc(-c2[nH]ncc2Oc2ccccc2OC)c(O)c1	0.6	27.2	-17.6	0.6	-1.8	.	.	.	.
CCN(CC)S(=O)(=O)c1ccc(S(=O)(=O)N2CCCC2C(=O)O)cc1 (stereo not given)	6.8	1.3	-8.2	-0.1	0.6	.	.	.	.
O=[N+]([O-])c1ccc2nc(-c3cccnc3)[nH]c2c1	7.2	8.5	-11.0	1.7	1.2	.	.	.	.
O=C(CC(CC(=O)c1ccccc1)c1ccccn1)c1ccccc1	2.8	-7.3	.	.	.	.	.	.	.
O=C(CSc1nnc2ccccn12)Nc1ccc(S(=O)(=O)N2CCOCC2)cc1	-0.4	2.0	-2.1	0.4	0.7	.	.	.	.
SMILES	TAAR1 ag	TAAR1 antagonist	OXTR potentiate	V1aR counter	OXTR ag	nonsel antag count	TAAR1 antag conf	Ga16 ag counter	TAAR1 ag count
CCCCCCCCn1c2c(c(=N)c3ccccc31)CCC2	7.6	13.4	.	.	.	.	.	.	.
O=C(Nc1ccccc1N1CCN(C(=O)c2ccccc2)CC1)c1ccc(Cl)cc1	4.7	54.9*	0.1	0.1	-1.8	24.1*	46.3	5.4	0.9
O=C(CSc1nnc(CCc2nc3ccccc3[nH]2)n1-c1ccccc1)NCc1ccco1	8.6	11.8	-15.2	0.2	-0.8	.	.	.	.
CCN(c1ccc(OCC(=O)OCC(=O)c2c(N)n(C)c(=O)n(C)c2=O)cc1)S(=O)(=O)c1ccccc1	2.7	-21.4	-11.3	2.0	3.6	.	.	.	.
COc1cc2oc3ccc(C#Cc4ccc(N)cc4)cc3c(=O)c2cc1OC	11.9	56.0*	-15.6	-0.2	-1.3	25.2*	31.5	3.1	0.2
COc1cc(/C=C2/S/C(=N/S(=O)(=O)c3ccccc3)NC2=O)c([N+](=O)[O-])cc1OC	-0.3	-4.3	-12.6	-0.3	-0.7	.	.	.	.
O=C(Nc1nc(-c2ccccn2)cs1)C1COc2ccccc2O1 (stereo not given)	7.5	104.5*	-6.3	3.2	-0.1	21.8*	33.3	5.8	3.4

Compound activity deposited in PubChem BioAssay by The Scripps Research Institute Molecular Screening Center.
